From ChEMBL document CHEMBL1123146, “Design, synthesis, and evaluation of omega-iodovinyl- and omega-iodoalkyl-substituted methyl-branched long-chain fatty acids” (J Med Chem, 1985) come the findings set out here.

In series [1] the test system is Rattus norvegicus. In words: Concentration was measured in kidney tissue of unfasted Fischer 344 rats administered intravenously after 60 minute (radiolabeled with [125I]-. The note with it: in vivo, iv, 1 h. Format: ADME, organism-based. In outline:
(§1)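 Female Fischer 344 rats, 10-12 weeks old, 170-200 g, with food and water ad libitum. The 125I-fatty acid was taken up in ethanol, added dropwise to stirred 6% BSA at ~40 °C (final ethanol 10%), filtered, and given as 0.5 mL via lateral tail vein under ether anesthesia. Rats were killed by cervical fracture; blood was taken by cardiac puncture. Organs were rinsed, blotted, weighed and gamma-counted against injectate standards to give %ID/g. Five rats per time point.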

The test system of series [2] is Rattus norvegicus. In words: Concentration was measured in liver tissue f unfasted Fischer 344 rats administered intravenously after 30 minute (radiolabeled with [123I]-. Format: ADME, organism-based. The note with it: in vivo, iv, 0.5 h.
The test system of series [3] is Rattus norvegicus. In words: Concentration was measured in liver tissue f unfasted Fischer 344 rats administered intravenously after 30 minute (radiolabeled with [125I]-. Format: ADME, organism-based. As to conditions: in vivo, iv, 0.5 h. In a few lines:
as §1

For series [4], the system named is Rattus norvegicus. In words: Concentration was measured in liver tissue of unfasted Fischer 344 rats administered intravenously after 4 hr (radiolabeled with [123I]-. The series is classed as ADME, organism-based. The note with it: in vivo, iv.
Series [5] concerns Rattus norvegicus. In words: Concentration was measured in lungs tissue of unfasted Fischer 344 rats administered intravenously after 4 hr (radiolabeled with [123I]-. Format: ADME, organism-based, Lung. As to conditions: in vivo, iv.
Series [6] relates to Rattus norvegicus. In words: Concentration was measured in kidney tissue of unfasted Fischer 344 rats administered intravenously after 4 hr (radiolabeled with [125I]-. Format: ADME, organism-based. The note with it: in vivo, iv.
Series [7] relates to Rattus norvegicus. In words: Concentration was measured in lungs tissue of unfasted Fischer 344 rats administered intravenously after 5 minute (radiolabeled with [125I]-. Format: ADME, organism-based, Lung. The note with it: in vivo, iv, 5 min. In a few lines:
as §1

Series [8] relates to Rattus norvegicus. In words: Concentration was measured in mean heart/blood tissue of unfasted Fischer 344 rats administered intravenously after 4 hr (radiolabeled with [123I]-. Format: ADME, organism-based. The note with it: in vivo, iv.
Series [9] concerns Rattus norvegicus. In words: Concentration was measured in thyroid tissue of unfasted Fischer 344 rats administered intravenously after 5 minute (radiolabeled with [125I]-. The series is classed as ADME, organism-based, Thyroid gland. As to conditions: in vivo, iv, 5 min. In outline: (§2)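 Female Fischer 344 rats, 10–12 weeks old (170–200 g), with food and water ad libitum, five per time point. The radioiodinated fatty acid was dissolved in ethanol, added to 6% BSA at ~40 °C (final 10% ethanol), filtered, and injected into a lateral tail vein (0.5 mL) under ether anesthesia. Blood was taken by cardiac puncture; organs were rinsed, blotted, weighed and gamma-counted against injectate standards. Output is % injected dose/g.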

The subject of series [10] is Rattus norvegicus. In words: Concentration was measured in tissue of unfasted Fischer 344 rats administered intravenously after 60 minute (radiolabeled with [125I]-. Format: ADME, organism-based. The note with it: in vivo, iv, 1 h. In outline: as §2
Series [11] has as its system Rattus norvegicus. In words: Concentration was measured in thyroid tissue of fasted Fischer 344 rats administered intravenously after 4 hr (radiolabeled with [123I]-. As to conditions: in vivo, iv.
The test system of series [12] is Rattus norvegicus. In words: Concentration was measured in thyroid tissue of fasted Fischer 344 rats administered intravenously after 30 minute (radiolabeled with [123I]-. The note with it: in vivo, iv, 0.5 h.
The test system of series [13] is Rattus norvegicus. In words: Concentration was measured in mean heart/blood tissue of fasted Fischer 344 rats administered intravenously after 60 minute (radiolabeled with [123I]-. The note with it: in vivo, iv, 1 h.
Series [14] has as its system Rattus norvegicus. In words: Concentration was measured in mean heart/blood tissue of fasted Fischer 344 rats administered intravenously after 30 minute (radiolabeled with [123I]-. The note with it: in vivo, iv, 0.5 h.
The subject of series [15] is Rattus norvegicus. In words: Concentration was measured in mean heart/blood tissue of fasted Fischer 344 rats administered intravenously after 30 minute (radiolabeled with [125I]-. As to conditions: in vivo, iv, 0.5 h.

As to `CC(CCCCCCCCCCCCCC/C=C/I)CC(=O)O.O=C(O)CCCCCCCCCCCCCCCC/C=C/I` (stereo not given), the Distribution with Rattus norvegicus [1] came out at 1.3%; in the series with Rattus norvegicus [2] it was 3.49%; in the series on Rattus norvegicus [3] it was 4.53%; with Rattus norvegicus [4], 1.83%; with Rattus norvegicus [5], 1.23%; in the series on Rattus norvegicus [6], 0.66%. In addition, the Distribution in the series with Rattus norvegicus [7] is 1.36%; with Rattus norvegicus [8], 0.96%; in the series with Rattus norvegicus [9], 16.7%; in the series on Rattus norvegicus [10], 82.9%; in the series on Rattus norvegicus [11], 392%; in the series on Rattus norvegicus [12], 65.3%. The Distribution is 1.2% with Rattus norvegicus [13], 1.6% in the series with Rattus norvegicus [14] and 4.3% with Rattus norvegicus [15].
